Assay outcomes (PubChem)
proCasp3 act = activators of human procaspase-3 D3A mutant, primary screen, biochemical, absorbance, PC-3 D3A mutant, single concentration | Caspase-3 (Homo sapiens), P42574 | recombinant procaspase-3 D3A, Ac-DEVD-pNA absorbance 405 nm | activation, % at 8.5 µM | 330,000 compounds, 0.11% hits;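 active means activation above the mean of all tested compounds plus 3 SD, cut at about 21% in these data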
Target sequence (P42574 whole entry D9A/D28A/D175A): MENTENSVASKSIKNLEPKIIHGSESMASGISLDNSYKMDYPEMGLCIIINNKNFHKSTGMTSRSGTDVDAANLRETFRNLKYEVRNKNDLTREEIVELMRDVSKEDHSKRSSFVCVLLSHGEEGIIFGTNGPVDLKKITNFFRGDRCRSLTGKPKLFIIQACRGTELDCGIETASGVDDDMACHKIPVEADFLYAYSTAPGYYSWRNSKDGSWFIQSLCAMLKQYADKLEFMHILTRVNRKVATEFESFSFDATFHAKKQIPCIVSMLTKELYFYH
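Test system: Procaspase-3 D3A mutant, all three cleavage aspartates alanine | Dosing: Single dose, 8.5 µM nominal compound, 0.8% DMSO | Schedule: 1 h preincubation, 2 h reaction | Technique: 405 nm absorbance of p-nitroaniline, reads at 0 and 120 min | Repeats: One well per compound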
ARFGAP1 inh = inhibitors of rat ARFGAP1 GAP activity, primary screen, biochemical, fluorescence polarization, GDP tracer | Arfgap1-stimulated ARF1 GTP hydrolysis, GDP FP detection | 360,000 compounds, 0.26% hits | inhibition, % at 16.5 µM | ADP-ribosylation factor GTPase-activating protein 1 (Rattus norvegicus), Q62848;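 active means inhibition above a per-plate limit, mean inhibition of low control wells plus 3 SD, cut at about 25% in these data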
Target sequence (Q62848 1-136 limits assumed): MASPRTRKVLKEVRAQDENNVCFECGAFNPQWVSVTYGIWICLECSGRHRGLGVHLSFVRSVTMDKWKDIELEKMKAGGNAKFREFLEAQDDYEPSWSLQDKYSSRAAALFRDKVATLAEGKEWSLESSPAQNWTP
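Material: rat Arfgap1 GAP domain (His6, aa 1-136), purified enzyme. Also added: human ARF1(Δ1-17)-GTP substrate. Compound dosing: 16.5 µM single point, 1.26% DMSO. Timing: enzyme reaction 120 min at 25 °C after 20 min preincubation. Signal: GDP detection by fluorescence polarization. Read-out basis: percent inhibition of GAP-stimulated GDP formation, scaled between DMSO and no-Arfgap1 medians.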
LANA-H2A inh = blockers of LANA interaction with H2A/H2B – biochemical, FP readout, HTS, primary screen; Protein LANA1 (Human herpesvirus 8 type P (isolate GK18)), Q9QR71; cell-free LANA-H2A/H2B peptide, fluorescence polarization; inhibition, % (test concentration not listed); 320,000 compounds, 0.6% hits; in the data active means inhibition mostly above about 10%, no sharp cut-off; inactive means mostly below about 6.7%
Yeast superoxide = reduction of superoxide in aged yeast, primary screen, HTS; superoxide response (% of plate mean), % at 10 µM; 330,000 compounds, 0.18% hits; S. cerevisiae aged cells, superoxide DHE fluorescence; hits give low values;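 active means superoxide response under a set limit, about three screen SD below normal, cut at about 65% in these data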;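 further: yeast aged for seven days with compound at 30 °C before DHE staining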
proCasp7 act = procaspase-7 activators, primary screen, counter-screen for procaspase-3 activator project, biochemical, absorbance, HTS, human | Caspase-7 (Homo sapiens), P55210 | activation, % at 8.5 µM | 330,000 compounds, 0.093% hits | AID 463210, 2010 | recombinant procaspase-7, Ac-DEVD-pNA absorbance 405 nm; D23A/D198A/D206A triple mutant, cannot self-cleave; scale: DMSO 0, 5 µM enzyme 100;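 active means percent activation above the screen-wide mean plus 3 SD, cut at about 25% in these data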
Target sequence (P55210 whole entry D23A/D198A/D206A): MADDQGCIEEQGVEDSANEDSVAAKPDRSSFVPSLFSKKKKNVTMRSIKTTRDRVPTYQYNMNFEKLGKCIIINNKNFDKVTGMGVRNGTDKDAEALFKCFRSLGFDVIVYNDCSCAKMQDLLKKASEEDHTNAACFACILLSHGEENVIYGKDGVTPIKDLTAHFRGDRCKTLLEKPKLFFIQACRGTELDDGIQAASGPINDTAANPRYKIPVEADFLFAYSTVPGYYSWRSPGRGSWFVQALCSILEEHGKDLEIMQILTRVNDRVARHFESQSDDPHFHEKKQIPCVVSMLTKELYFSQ
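System: Procaspase-7 triple mutant (PC-7 D3A); measure: % activation from two-timepoint absorbance difference, scaled to controls; times: 1 h compound preincubation, 2 h substrate cleavage, 25 °C; also added: Ac-DEVD-pNA substrate, 400 µM as added; measured by: Epi-absorbance of released pNA at 405 nm, two timepoints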
ASAP1 GAP inh = inhibitors of human ASAP1 ArfGAP activity, primary screen, biochemical, fluorescence polarization. ASAP1-stimulated ARF1 GTP hydrolysis, GDP FP detection. 360,000 compounds, 0.19% hits. inhibition, % at 16.5 µM. Arf-GAP with SH3 domain, ANK repeat and PH domain-containing protein 1 (Homo sapiens), …; in the data active means inhibition above about 25%
Each line names hits and unclear results; the compound was inactive in the other large screens. Sampled rows, rich in hits. Any-hit rate of the full collection: about 1.2%.

C[C@H](NC(=O)C1CC(=O)N(c2ccc3c(c2)OCCO3)C1)C(=O)N1CCCCC1 (stereo partly drawn)	LANA-H2A inh 16
COc1ccc(NC(=O)N(C)C[C@H]2OCc3cnnn3CCCC(=O)N([C@H](C)CO)C[C@@H]2C)c(OC)c1	none (no result: proCasp3 act, LANA-H2A inh, Yeast superoxide, proCasp7 act)
O=S(=O)(NC1=NCCCCC1)c1ccc(F)cc1	none
CCC(C)NC(=O)c1ccccc1NC(=O)Nc1ccccc1 (stereo not drawn)	LANA-H2A inh 16
O=C(c1cccc([N+](=O)[O-])c1)N1CCN(c2cccc(Cl)c2)CC1	none
COc1ccc(/C=C/C(=O)Nc2nnc(C(C)C)s2)cc1OC	LANA-H2A inh 20
Cc1cc(NC(=O)CCC(=O)N(CC(=O)NC2CCCC2)c2ccccc2)no1	LANA-H2A inh 22
O=C(c1cc([N+](=O)[O-])cc([N+](=O)[O-])c1)N(Cc1nnc(-c2ccccc2Cl)o1)C1CC1	none
CN(c1ccccc1)S(=O)(=O)c1cccc(NC(=O)CCNC(=O)c2ccc(Cl)cc2)c1	LANA-H2A inh 165
CC(=O)c1cnc(-c2ccccc2Cl)s1	none
CSc1ncccc1C(=O)N1CCCC(CCC(=O)NCc2ccc(F)c(F)c2)C1 (stereo not drawn)	LANA-H2A inh 14
Cc1cc(Oc2cccnc2)ccc1NC(=O)Cc1c(C)[nH]c2ccccc12	none (no result: proCasp3 act, LANA-H2A inh, Yeast superoxide, proCasp7 act)
CC(=O)C1=C(O)C(=O)N(c2ccc(C(=O)O)cc2)C1c1ccc([N+](=O)[O-])cc1 (stereo not drawn)	LANA-H2A inh 13
COc1ccc(N/C=C/C(=O)c2cc(OC)c(OC)c(OC)c2)cc1	LANA-H2A inh 12
O=C(Nc1ccccc1-c1nnn(CC(=O)N2CCOCC2)n1)c1ccc(F)cc1	none
COc1ccc(S(=O)(=O)N2CCC(C(=O)NC3CCCC3)CC2)cc1OC	LANA-H2A inh 16 (no result: proCasp3 act, proCasp7 act)
CC(=O)Oc1ccccc1C(=O)Oc1ccccc1C(=O)O	none
CC1(O)C(=O)C2(C)C=CC1C1C(=O)N(c3ccccc3)C(=O)C12 (stereo not drawn)	none (no result: proCasp3 act, LANA-H2A inh, Yeast superoxide, proCasp7 act)
O=C(NC(CO)C(O)c1ccc([N+](=O)[O-])cc1)C(Cl)Cl (stereo not drawn)	none
COCCn1c(SCC(=O)NC2CC2)nnc1-c1ccc(Cl)cc1	none
Cc1cc(C)n(CC(O)Cn2c3ccccc3c3ccccc32)c(=O)n1 (stereo not drawn)	none
COc1cccc(CNC(=O)[C@H]2CCCN2C(=O)[C@H]2CCCN2C(=O)c2ccccc2)c1	none (no result: proCasp3 act, LANA-H2A inh, Yeast superoxide, proCasp7 act)
CC[C@@H]1C=C(C(=O)O)[C@H](c2ccc(Cl)c(Cl)c2)N1S(=O)(=O)c1ccc(C)cc1	none
C[C@]12CC[C@@H]3c4cc(O)c(O)cc4CC[C@H]3[C@@H]1CC[C@@H]2O	LANA-H2A inh 29
CSc1cccc(NC(=S)N(CCCN2CCCC2)Cc2cccn2Cc2ccc(Cl)cc2)c1	LANA-H2A inh 13
Cn1c(N)c(C(=O)COC(=O)/C=C/c2ccc(Cl)cc2)c(=O)n(C)c1=O	LANA-H2A inh 92
CC1(C)C(=O)Nc2ccccc2N1C(=O)COC(=O)c1ccc(Cl)c(S(=O)(=O)NCc2ccccc2)c1	none
NS(=O)(=O)c1ccc(CCNC(=O)CCCOc2ccccc2)cc1	none
COc1cccc2c1C(=O)c1c(O)c3c(c(O)c1C2=O)C[C@@](O)(C(=O)CO)C[C@@H]3O[C@H]1C[C@H](N)[C@@H](O)[C@H](C)O1	LANA-H2A inh 27 (no result: ARFGAP1 inh, ASAP1 GAP inh)
O=C(COc1ccccc1)NC1CCCCC1	none
O=C(NCCOc1ccccc1)C1CCC(=O)N(CCCN2CCOCC2)C1 (stereo not drawn)	none
N#CC(=Cc1ccc(-c2ccccc2)cc1)C(=O)c1ccccc1	none (no result: proCasp3 act, LANA-H2A inh, Yeast superoxide, proCasp7 act)
CCC(Oc1ccccc1)C(=O)Nc1ccc(C)c(S(=O)(=O)N2CCOCC2)c1 (stereo not drawn)	none
CN=CC1=C(O)c2ccccc2C1=O	none
CC(=O)Oc1ccc(N2C(=O)C3C(C2=O)C2C=CC3C23CC3)cc1[N+](=O)[O-] (stereo not drawn)	LANA-H2A inh 11
Cc1nc(C(=O)Nc2ccccc2Cl)cc2c1[nH]c1ccccc12	LANA-H2A inh 8.3
O=C(CN1C(=O)NC2(CCCC2)C1=O)Nc1ccccc1F	LANA-H2A inh 27
CCC(C)Nc1nc(-c2c[nH]c3ccccc23)cs1 (stereo not drawn)	ARFGAP1 inh 32
C[C@]12CC[C@@H]3c4ccc(O)cc4[C@@H](O)C[C@H]3[C@@H]1CC[C@@H]2O	LANA-H2A inh 26 (no result: ARFGAP1 inh, ASAP1 GAP inh)
COc1ccc2oc(C(=O)Nc3ccccn3)c(C)c2c1	none
N#CC(=C=[N-])/C=C(\C(=O)c1ccccc1)[n+]1ccccc1	LANA-H2A inh 21
O=C(O)C1CCCN1S(=O)(=O)c1ccccc1 (stereo not drawn)	none
CC(C)[C@H](NC(=O)CC1CCCC1)C(=O)N1CCC[C@H]1C(=O)NCc1ccccc1	none (no result: proCasp3 act, LANA-H2A inh, Yeast superoxide, proCasp7 act)
CCOc1ccc(C(=O)Nc2cccc(-c3ccc(N4CCOCC4)nn3)c2)cc1OCC	none
Cc1cc(C)c(NC(=O)C2CCCN2C)c(C)c1 (stereo not drawn)	none
COc1ccc(OCC(=O)N2c3ccc(C)cc3C3CN(C)CCC32)cc1 (stereo not drawn)	LANA-H2A inh 25
Cc1cccn2c(CNCCc3ccccn3)c(C(=O)N3CCOCC3)nc12	LANA-H2A inh 29
C[C@H](NS(=O)(=O)c1ccc(Cl)cc1)C(=O)OCC(=O)NCCc1ccc(S(N)(=O)=O)cc1	none (no result: proCasp3 act, LANA-H2A inh, Yeast superoxide, proCasp7 act)
O=C(COc1ccc(S(=O)(=O)N2CCOCC2)cc1)NCCc1ccc(Cl)cc1	none (no result: proCasp3 act, LANA-H2A inh, Yeast superoxide, proCasp7 act)
COc1ccc2oc(C(=O)Nc3nc(C)cs3)c(C)c2c1	LANA-H2A inh 73
COc1ccccc1CNC(=O)C(=O)NCC1OCCN1C(=O)c1cccs1 (stereo not drawn)	none
O=S(=O)(N/N=C1\CCCc2ccccc21)c1ccccc1	LANA-H2A inh 14
Cc1cccc(N2CCN(C(=O)Cc3ccccc3[N+](=O)[O-])CC2)c1C	LANA-H2A inh 21
CC(C)(C)N(Cc1ccccc1)C(=O)COC(=O)c1ccc(Br)o1	none
O=C(Cn1c2ccccc2c(=O)c2ccccc21)N/N=C/c1ccc(N2CCCC2)c([N+](=O)[O-])c1	LANA-H2A inh active
